Screens: PubChem BioAssay, several laboratories
CRFBP-R2 block – antagonists of CRF-binding protein/CRF-R2 receptor complex. actives 0.59% (n = 350,000). HEK293 CRF-R2/CRF-BP, CRF-induced calcium fluorescence. inhibition, % at 11.8 µM;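 active means inhibition of the ligand-induced calcium signal above about 50% at the single tested concentration, limit read from the data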
Tn6 DDE FP – DD(E)-Tn6 binding inhibition, primary FP screen. P02675. Fibrin DD(E) TRITC-Tn6 fluorescence polarization displacement. inhibition, % at 8.3 µM. actives 0.21% (n = 370,000). AID 720509;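 active means inhibition above a per-campaign cutoff: mean of compounds within control limits plus 3 SD, cut at about 15% in these data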;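 further: 0% = median of all compound wells on the plate and 100% = blocking peptide control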
Target sequence (P02675 whole entry, looked up): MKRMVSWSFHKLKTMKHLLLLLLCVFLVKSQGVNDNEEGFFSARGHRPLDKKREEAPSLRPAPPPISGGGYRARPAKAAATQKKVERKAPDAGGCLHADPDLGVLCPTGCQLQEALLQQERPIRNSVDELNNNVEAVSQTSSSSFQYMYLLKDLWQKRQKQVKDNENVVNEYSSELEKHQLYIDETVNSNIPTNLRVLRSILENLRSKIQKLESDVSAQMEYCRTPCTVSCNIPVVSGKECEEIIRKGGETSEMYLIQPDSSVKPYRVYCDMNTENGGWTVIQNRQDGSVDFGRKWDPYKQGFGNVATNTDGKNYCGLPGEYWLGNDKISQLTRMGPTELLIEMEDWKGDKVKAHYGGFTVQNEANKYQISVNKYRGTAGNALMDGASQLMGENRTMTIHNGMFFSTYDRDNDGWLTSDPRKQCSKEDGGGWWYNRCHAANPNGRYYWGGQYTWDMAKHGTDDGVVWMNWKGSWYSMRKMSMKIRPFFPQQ
CRFBP-R2 agonist – agonists of human CRF-binding protein/CRF-R2 receptor complex; HEK293 CRF-R2/CRF-BP, calcium dye fluorescence (FLIPR); percent of saturating CRF peptide response; activation, % at 13.2 µM; actives 0.46% (n = 350,000); AID 588473;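 active means activation of at least 50%, plus an integration ratio under a set limit after plate pattern correction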;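 further: plate controls were neutral control wells without compound for no effect and CRF at EC100 for full effect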
Tn7 DDE FP – disrupts Tn7 cyclic peptide binding to fibrin D-Dimer-E complex. P02675. FP displacement of FITC-Tn7 peptide from fibrin DD(E); 0% = median of compound wells per plate. inhibition, % at 8.3 µM. actives 0.13% (n = 370,000). AID 720508;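 active means inhibition above the mean of compounds falling within the control limits plus 3 SD of them, cut at about 14% in these data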;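 further: 0% = plate median of compound wells and 100% = 10 µM Aha-Tn7 peptide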
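Assay system: Fibrin-DD(E) protein isolated from polymerized human fibrin clots; read-out basis: percent inhibition; medium: Tris/NaCl/CaCl2 buffer, pH 7.8; signal: FP measurement; incubation: 10 min plus 3 h, room temperature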
* hit, by the source's call; nt = no result shown. Shown are actives, neighbours in structure and some others; about 1.3% of the full set was active somewhere.

SMILES	CRFBP-R2 block	Tn6 DDE FP	CRFBP-R2 agonist	Tn7 DDE FP
CN(C)c1cccc(/C=C2\CC3(OC(=O)c4ccccc4)CCCN2C3)c1 (stereo not given)	nt	-5.0	nt	8.9
CCOc1cc(C)c(C(C)C)cc1S(=O)(=O)n1cnc(C)c1	-49.2	5.8	104.0*	-1.5
O=C(OCC(=O)N1N=C(c2ccc(Cl)cc2)CC1c1ccco1)c1ccco1 (stereo not given)	-235.4	0.8	240.3*	2.2
CCOC(=O)c1sc(-c2ccc(F)cc2)cc1NC(=O)Nc1ccccc1OC	-93.2	0.2	89.2*	0.8
COc1ccc(Cl)cc1NC(=O)c1cccc([N+](=O)[O-])c1O	82.6*	-9.5	32.0	-7.5
O=[N+]([O-])c1ccc(O)c(Nc2ncnc3ccc(Br)cc23)c1	65.6*	8.1	51.7*	-0.8
COc1ccc(-c2nn(-c3ccccc3C)cc2CNCc2cccnc2)cc1F	73.3*	0.6	1.8	3.6
COC(=O)C1CN(Cc2cn(Cc3ccccc3)nn2)CCS(=O)(=O)N1Cc1ccc(F)cc1 (stereo not given)	nt	6.7	nt	3.4
Cc1cc(C)n(-c2nc3ccccc3c(=O)n2OCC(=O)N(C)C)n1	-22.4	-5.9	-1.2	4.1
CCN(C(=O)COC(=O)Cc1cccc2ccccc12)C1CCS(=O)(=O)C1 (stereo not given)	121.6*	-0.8	-0.9	10.4
COc1ccccc1NS(=O)(=O)c1cccc(NC(=O)Nc2ccccc2)c1	-39.3	-8.7	-2.4	-6.6
COc1cccc(C2C=C(c3ccc(OC)cc3OC)Nc3nnnn32)c1 (stereo not given)	-5.6	nt	81.4*	nt
CCC[C@H]1[C@@H](NC(=O)C2CCC2)CC[C@@]23CCCN2C(=O)CCC[C@@H]13	nt	-0.4	nt	8.6
O=c1[nH]c2ccccc2nc1/C=C/c1ccc(O)cc1	-152.0	-10.6	104.4*	-5.1
Cc1ccc(-n2c(SCC(=O)c3ccc(O)c(O)c3)nnc2-c2ccccc2)cc1	nt	8.3	nt	-0.4
C=CCN1[C@H](Cc2ccccc2)COc2cc(F)ccc2S1(=O)=O	nt	-0.9	nt	-7.0
COC(=O)c1cc(-c2ccc(Oc3ccccc3)cc2)c(=O)n2c1CCC2	nt	-11.9	nt	4.5
Cc1cc2nc(C)n(CCCN)c2cc1C	54.1*	0.1	0.2	-2.2
O=C(CSc1ccc2nnc(-c3cccnc3)n2n1)Nc1ccc(F)cc1	7.4	-3.3	0.2	1.1
CCN(CCO)Cc1csc2cccc(Br)c12	83.5*	-2.2	-3.0	3.7
O=C(N=C1N(Cc2ccccc2)[C@@H](Cc2ccccc2)[C@]2(C=C3CCCCC3n3c(=O)n(-c4ccccc4)c(=O)n32)N1C(=O)OCc1ccccc1)c1ccccc1 (stereo not given in full)	nt	-1.6	nt	5.3
CN(CC(=O)Nc1ccc(F)cc1)C(=O)COC(=O)c1ccc(=O)n(Cc2ccccc2)n1	7.9	14.8	-1.1	56.4*
O=C(NC(=S)NNC(=O)c1cccs1)c1ccccc1	-6.7	7.1	26.6	2.7
Cc1ccccc1-n1ncc2c(SCC(=O)N3c4ccccc4CC3C)ncnc21 (stereo not given)	54.4*	-1.5	7.5	6.9
Cc1cccc(CNC(=O)NC2CCCCN(Cc3cccc(Cl)c3)C2=O)c1 (stereo not given)	nt	-6.2	nt	-3.2
SMILES	CRFBP-R2 block	Tn6 DDE FP	CRFBP-R2 agonist	Tn7 DDE FP
CCCCN1C(=O)/C(=C2/Sc3ccc(OC)cc3N2CC)SC1=S	-7.0	nt	22.8	nt
CC(C)(C)c1ccc(-c2nnc(SCC(=O)Nc3ccccc3-c3ccccc3)n2Cc2ccco2)cc1	nt	-2.5	nt	-1.4
Cc1ccc(-n2ncc3c(NNC(=O)c4ccco4)ncnc32)c(C)c1	-31.3	-4.2	1.4	-0.9
N#C/C(=C/c1ccc(-c2ccc(S(N)(=O)=O)cc2)o1)c1nc2ccccc2s1	-233.9	-4.1	203.3*	0.0
COC(=O)CSc1nc(C)cc(C(F)(F)F)c1C#N	-10.1	5.6	-3.1	3.1
Cc1cc(C)nc(SCc2nnc(SCc3ccc([N+](=O)[O-])cc3)n2Cc2ccco2)n1	78.7*	-12.9	-0.8	6.1
N#C/C(=C\c1ccc(-c2ccc(F)cc2)o1)C(=O)Nc1nc(-c2cccs2)cs1	-19.9	0.1	10.3	-5.7
Nc1nc2c(ncn2[C@@H]2O[C@H](C(=O)NCCc3c[nH]c4ccccc34)[C@@H](O)[C@H]2O)c(=O)[nH]1	nt	8.8	nt	-10.5
Cc1cc(N2CCCC2)c(F)cc1/C=C\[N+](=O)[O-]	-74.2	3.0	120.5*	-10.2
